Data: PubChem BioAssay AID485279 (Sanford-Burnham Center for Chemical Genomics, 2010)
Calls of active or inactive are those of the source.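 How the source made its calls: active means average efficacy above 50%; inactive means the rest.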

Test system: U2OS-GPR55 ERK1/2 phosphorylation, western blot
Assay: GPR55 agonist-induced ERK1/2 phosphorylation, SAR follow-up, mechanism study, cell-based, U2OS-GPR55, western blot, MAPK activation (AID 485279)
Conditions: at 1 µM, stronger effect = higher value; for stimulation: measured here: ERK stimulation vs negative control
How it was run: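 Material: GPR55/beta-arrestin-GFP U2OS cells | Quantity: 20 µg cytosolic lysate protein per blot lane | Measured by: Two-colour fluorescent western blot of cytosolic lysates | Times: 48 h serum starvation, then 10 min compound exposure at room temperature | Controls: LPI 10 µM reference agonist | Dosing: Single compound dose, 1 µM final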

For `CN(C)S(=O)(=O)c1ccc(N2CCCC2)c(C(=O)N2CCN(c3ccc([N+](=O)[O-])cc3)CC2)c1`, the efficacy was 63.1% and the stimulation was 141%.

With `Cc1occc1C(=O)Nc1ccc(OCc2ccccc2)cc1` the efficacy was 69% and the stimulation was 127%.

`COc1ccc(S(=O)(=O)N2CCOCC2)cc1NC(=O)c1cc2c(s1)CCCC2` was tested, and the efficacy was 95.6% and the stimulation was 135%.

Compound `COc1ccc(-c2csc(NC(=O)CSc3nnc4c(C)cc5ccccc5n34)n2)cc1` has an efficacy of 79.7% and a stimulation of 133%.

`CCCN(CCC)Cc1c(C(=O)NN=Cc2c[nH]c3ccccc23)nnn1-c1nonc1N` was tested, and the efficacy was -65.3% (inactive) and the stimulation was 77.7%.

`COc1ccccc1/C=C/C(=O)NC(=S)Nc1ccc(S(=O)(=O)N(C)c2ccccc2)cc1` showed an efficacy of 259% and a stimulation of 201%.

In the case of `Cc1cccc(N2CCN(C(=O)c3cc(S(=O)(=O)N(C)C)ccc3N3CCCC3)CC2)c1C`, the efficacy was 128% and the stimulation was 149%.

`CC(C)Oc1ccc(S(=O)(=O)N2CCOCC2)cc1NC(=O)c1ccc(N2CCCC2=O)cc1` gave an efficacy of 103% and a stimulation of 143%.

`COc1ccc2cc(C)c3nnc(SCC(=O)Nc4nc(-c5ccc(F)cc5)cs4)n3c2c1` showed an efficacy of 133% and a stimulation of 168%.
